# Test results reported in ChEMBL document CHEMBL1122987, “Synthesis and central dopaminergic effects of N-(4,6-dimethyl-2-pyridinyl)benzamides” (1985).
# What was measured:
# [1] = organism: Mus musculus; assay: Antipsychotic effect was tested against motility scores in naive mice at a control value of 815; type: functional
# [2] = organism: Mus musculus; assay: Antipsychotic effect was tested against motility scores in reserpinized mice at a control value of 11; type: functional
# [3] = organism: Mus musculus; assay: Motility against number of interrupted beams in 1 hour in naive mice by 10 determinations; type: functional
# [4] = organism: Mus musculus; assay: Motility against number of interrupted beams in 1 hour in reserpine treated mice by 9 determinations.; type: functional
# [5] = organism: Mus musculus; assay: Motility against number of interrupted beams in 1 hr in reserpine & apomorphine treated mice by 21 determinations; type: functional
# Summary of the method: (§1)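 Mice reserpinized (10 mg/kg ip), then apomorphine 2 mg/kg ip given 20 h later; benzamide dosed 1 h before apomorphine. Individual photocell beam interruptions recorded for 60 min after apomorphine. Controls received acacia gum aqueous suspension; means ± SEM, Student's t test vs controls.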
# [6] = organism: Rattus norvegicus; assay: Compound was evaluated for the homovanillic acid levels of rats corpus striata by 14 determinations; type: functional
# Summary of the method: (§2)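 Male Wistar C.F. rats (200 ± 20 g); corpus striatum removed 5 h after dosing, HVA extracted from tissue and measured fluorimetrically, expressed as µg/g. Controls got acacia gum suspension; means ± SEM, Student's t test vs controls.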
# [7] = organism: Rattus norvegicus; assay: Compound was evaluated for the homovanillic acid levels of rats limbic system by 15 determinations; type: functional
# Summary of the method: (§3)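 Male Wistar C.F. rats (200 ± 20 g); limbic system dissected 5 h post-dose, HVA extracted and determined by fluorimetry (µg/g tissue). Vehicle controls received acacia gum aqueous suspension; means ± SEM, Student's t test.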
# [8] = organism: Mus musculus; assay: Motility against number of interrupted beams in 1 hr in reserpine & apomorphine treated mice by 11 determinations; type: functional; summary of the method: as §1
# [9] = organism: Rattus norvegicus; assay: Compound was evaluated for the homovanillic acid levels of rats Corpus striata by 7 determinations; type: functional; summary of the method: as §2
# [10] = organism: Rattus norvegicus; assay: Compound was evaluated for the homovanillic acid levels of rats limbic system by 6 determinations; type: functional; summary of the method: as §3
# [11] = organism: Mus musculus; assay: Motility of the Compound was tested against number of interrupted beams in 1 hour in naive mice by 10 determinations; type: functional
# [12] = organism: Mus musculus; assay: Motility of the Compound was tested against number of interrupted beams in 1 hr in reserpine & apomorphine treated mice by 12 determinations; type: functional; summary of the method: as §1
# [13] = organism: Rattus norvegicus; assay: Compound was evaluated for the homovanillic acid levels of rats corpus striata by 7 determinations; type: functional; summary of the method: as §2
# [14] = organism: Rattus norvegicus; assay: Compound was evaluated for the homovanillic acid levels of rats limbic system by 8 determinations; type: functional; summary of the method: as §3
# [15] = organism: Mus musculus; assay: Motility of the Compound was tested against number of interrupted beams in 1 hour in reserpine treated mice by 8 determinations; type: functional
# [16] = organism: Mus musculus; assay: Motility of the Compound was tested against number of interrupted beams in 1 hr in reserpine & apomorphine treated mice by 14 determinations; type: functional; summary of the method: as §1
# [17] = organism: Mus musculus; assay: Motility against number of interrupted beams in 1 hour in naive mice by 13 determinations; type: functional
# [18] = organism: Rattus norvegicus; assay: Compound Evaluated for the homovanillic acid levels of rats corpus striata by 12 determinations; type: functional; summary of the method: as §2
# [19] = organism: Rattus norvegicus; assay: Compound Evaluated for the homovanillic acid levels of rats limbic system by 12 determinations; type: functional; summary of the method: as §3
# [20] = organism: Mus musculus; assay: Motility against number of interrupted beams in 1 hour in reserpine treated mice by 4 determinations.; type: functional
# [21] = organism: Mus musculus; assay: Motility against number of interrupted beams in 1 hr in reserpine & apomorphine treated mice by 10 determinations; type: functional; summary of the method: as §1
# [22] = organism: Rattus norvegicus; assay: Compound was evaluated for the homovanillic acid levels of rats corpus striata by 11 determinations; type: functional; summary of the method: as §2
# [23] = organism: Rattus norvegicus; assay: Compound was evaluated for the homovanillic acid levels of rats limbic system by 7 determinations; type: functional; summary of the method: as §3
# [24] = organism: Mus musculus; assay: Motility against number of interrupted beams in 1 hour in naive mice by 9 determinations; type: functional
# [25] = organism: Mus musculus; assay: Motility against number of interrupted beams in 1 hour in reserpine treated mice by 4 determinations; type: functional
# [26] = organism: Mus musculus; assay: Motility against number of interrupted beams in 1 hr in reserpine & apomorphine treated mice by 9 determinations; type: functional; summary of the method: as §1
# [27] = organism: Mus musculus; assay: Motility against number of interrupted beams in 1 hour in reserpine treated mice by 13 determinations; type: functional
# [28] = organism: Rattus norvegicus; assay: Compound was evaluated for the homovanillic acid levels of rats corpus striata by 18 determinations; type: functional; summary of the method: as §2
# [29] = organism: Rattus norvegicus; assay: Compound was evaluated for the homovanillic acid levels of rats limbic system by 17 determinations; type: functional; summary of the method: as §3
# [30] = organism: Mus musculus; assay: Motility against number of interrupted beams in 1 hour in naive mice by 15 determinations; type: functional
# [31] = organism: Mus musculus; assay: Antipsychotic effect was tested against motility scores in reserpinized mice at a control value of 11; toxic; type: functional, organism-based
SMILES,Motility [1],Motility [2],also measured
CC(=O)Nc1ccc(C(=O)Nc2cc(C)cc(C)n2)cc1,522,12,
COc1ccc(Cl)cc1C(=O)Nc1cc(C)cc(C)n1,748,19,
COc1ccccc1C(=O)Nc1cc(C)cc(C)n1,646,7,
CSc1ccc(C(=O)Nc2cc(C)cc(C)n2)cc1,770,0,
Cc1cccc(C(=O)Nc2cc(C)cc(C)n2)c1,505,0,
Cc1cc(C)nc(NC(=O)c2ccc(Cl)cc2)c1,630,72,Motility [3]: 619; Motility [4]: 73.4; Motility [5]: 577; HVA level [6]: 0.644 µg/g; HVA level [7]: 0.355 µg/g
CCN1CCCC1CNC(=O)c1cc(S(=O)(=O)CC)ccc1OC (stereo unspecified) [SULTOPRIDE],,,Motility [3]: 135; Motility [8]: 152; HVA level [9]: 1.898 µg/g; HVA level [10]: 0.493 µg/g
Cc1cc(C)nc(NC(=O)c2cccc([N+](=O)[O-])c2)c1,634,15,
CCN(CC)CCNC(=O)c1cc(Cl)c(N)cc1OC [METOCLOPRAMIDE],,,Motility [11]: 126; Motility [12]: 63; HVA level [13]: 2.531 µg/g; HVA level [14]: 0.618 µg/g
CCN(C(=O)c1ccc(F)cc1)c1cc(C)cc(C)n1,965,29,
Cc1cc(C)nc(NC(=O)c2ccc([N+](=O)[O-])cc2)c1,746,0,
COc1ccc(S(C)(=O)=O)cc1C(=O)Nc1cc(C)cc(C)n1,755,2,
Cc1cc(C)nc(NC(=O)c2ccccc2Cl)c1,875,4,
CCN(C(=O)c1ccccc1)c1cc(C)cc(C)n1,914,31,
Cc1cc(C)nc(NC(=O)c2ccccc2)c1,450,83,Motility [15]: 85.1; Motility [16]: 642; Motility [17]: 427; HVA level [18]: 0.504 µg/g; HVA level [19]: 0.297 µg/g
CCN(C(=O)c1cccc(Cl)c1)c1cc(C)cc(C)n1,941,21,

SMILES,Motility [1],Motility [2],also measured
Cc1cc(C)nc(NC(=O)c2ccc(N)cc2)c1,337,9,Motility [3]: 439; Motility [20]: 0; Motility [21]: 385; HVA level [22]: 0.308 µg/g; HVA level [23]: 0.268 µg/g
Cc1cc(C)nc(NC(=O)c2ccc(F)cc2)c1,291,113,Motility [24]: 299; Motility [25]: 118.2; Motility [26]: 491; HVA level [13]: 0.667 µg/g; HVA level [23]: 0.194 µg/g
Cc1cc(C)nc(NC(=O)c2cccc(Cl)c2)c1,617,52,Motility [27]: 41.2; Motility [8]: 727; HVA level [28]: 0.396 µg/g; HVA level [29]: 0.141 µg/g; Motility [30]: 577
Cc1cc(C)nc(NC(=O)c2ccccc2O)c1,747,0,
COc1ccc(C(=O)Nc2cc(C)cc(C)n2)cc1,456,0,
Cc1cc(C)nc(NC(=O)c2cccc(Br)c2)c1,826,21,
CCS(=O)(=O)c1ccc(OC)c(C(=O)Nc2cc(C)cc(C)n2)c1,841,16,
CCOc1ccc(C(=O)Nc2cc(C)cc(C)n2)cc1,552,4,
COc1cccc(C(=O)Nc2cc(C)cc(C)n2)c1,822,0,
Cc1cc(C)nc(N(C)C(=O)c2ccccc2)c1,796,,Motility [31]: Toxic
CCCN(C(=O)c1ccccc1)c1cc(C)cc(C)n1,780,8,
Cc1cc(C)nc(NC(=O)c2cccc(C(F)(F)F)c2)c1,661,4,
Cc1cc(C)nc(NC(=O)c2ccc(Br)cc2)c1,797,0,
CC(=O)Nc1cccc(C(=O)Nc2cc(C)cc(C)n2)c1,777,8,
Cc1cc(C)nc(NC(=O)c2cccc(N)c2)c1,652,4,
